Source: ChEMBL document CHEMBL1153798, “Substituted tetrahydroquinolines as potent allosteric inhibitors of reverse transcriptase and its key mutants” (Bioorg Med Chem Lett, 2009)

Columns and labels:
[1] = Protein binding in human plasma; assay type: ADME, cell-free; details: read-out: PB
[2] = test system: Human immunodeficiency virus 1; assay: Antiviral activity against HIV1 3B infected human MT4 cells assessed as drug level required for 95% inhibition in the presence of 50% normal human serum; assay type: functional
Outline: (§1)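 Spread assay: MT-4 human T-lymphoid cells in RPMI 1640 with either 10% FBS or 50% NHS; CIC95 taken as the concentration blocking >95% of virus spread. Wild-type virus H9IIIB or R8 as stated per line. Geometric mean of at least two determinations, individual values within 25% of the mean.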

[3] = test system: Human immunodeficiency virus 1; assay: Antiviral activity against HIV1 3B infected human MT4 cells assessed as drug level required for 95% inhibition in the presence of 10% fetal bovine serum; assay type: functional; outline: as §1
[4] = test system: Human immunodeficiency virus 1; assay: Antiviral activity against HIV1 R8 infected human MT4 cells assessed as drug level required for 95% inhibition in the presence of 50% normal human serum; assay type: functional; outline: as §1
[5] = test system: Human immunodeficiency virus 1; assay: Antiviral activity against HIV1 R8 infected human MT4 cells assessed as drug level required for 95% inhibition in the presence of 10% fetal bovine serum; assay type: functional; outline: as §1
[6] = test system: Human immunodeficiency virus 1; assay: Antiviral activity against HIV1 carrying reverse transcriptase G190A mutant infected human MT4 cells by phenoscreen assay in the presence of 40 percent normal human serum; details: Human immunodeficiency virus 1, MT4
[7] = test system: Human immunodeficiency virus 1; assay: Antiviral activity against HIV1 carrying reverse transcriptase Y188L mutant infected human MT4 cells by phenoscreen assay in the presence of 40 percent normal human serum; assay type: functional, organism-based; details: Human immunodeficiency virus 1, MT4
Outline: (§2)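 Phenotypic recombinant-virus assay (Phenoscreen, Monogram Bioscience), run with 40% normal human serum present. IC50 is the compound concentration in cell culture that inhibits viral replication by 50%.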

[8] = test system: Human immunodeficiency virus 1; assay: Antiviral activity against HIV1 carrying reverse transcriptase […]/G190A mutant infected human MT4 cells in the presence of 40 percent normal human serum; assay type: functional; outline: as §2
[9] = test system: Human immunodeficiency virus 1; assay: Antiviral activity against HIV1 infected human MT4 cells by phenoscreen assay in the presence of 40 percent normal human serum; assay type: functional, organism-based; details: Human immunodeficiency virus 1, MT4
[10] = test system: Human immunodeficiency virus 1; assay: Ratio of IC50 for HIV1 carrying reverse transcriptase Y181C mutant to IC50 for wild type HIV1 in the presence of 40% normal human serum; assay type: functional
[11] = test system: Human immunodeficiency virus 1; assay: Antiviral activity against HIV1 carrying reverse transcriptase K103N/G190A mutant infected human MT4 cells by phenoscreen assay in the presence of 40 percent normal human serum; assay type: functional, organism-based; details: Human immunodeficiency virus 1, MT4; outline: as §2
[12] = test system: Human immunodeficiency virus 1; assay: Antiviral activity against HIV1 carrying reverse transcriptase V106A/G190A/F227L mutant infected human MT4 cells by phenoscreen assay in the presence of 40 percent normal human serum; assay type: functional, organism-based; details: Human immunodeficiency virus 1, MT4; outline: as §2
[13] = test system: Human immunodeficiency virus 1; assay: Antiviral activity against HIV1 carrying reverse transcriptase K103N mutant infected human MT4 cells by phenoscreen assay in the presence of 40 percent normal human serum; assay type: functional, organism-based; details: Human immunodeficiency virus 1, MT4; outline: as §2
[14] = test system: Human immunodeficiency virus 1; assay: Ratio of IC50 for HIV1 carrying reverse transcriptase K103N/Y181C mutant to IC50 for wild type HIV1 in the presence of 40% normal human serum; assay type: functional
[15] = test system: Human immunodeficiency virus 1; assay: Ratio of IC50 for HIV1 carrying reverse transcriptase K103N mutant to IC50 for wild type HIV1 in the presence of 40% normal human serum; assay type: functional
[16] = test system: Human immunodeficiency virus 1; assay: Ratio of IC50 for HIV1 carrying reverse transcriptase V106A/G190A/F227L mutant to IC50 for wild type HIV1 in the presence of 40% normal human serum; assay type: functional
[17] = test system: Human immunodeficiency virus 1; assay: Ratio of IC50 for HIV1 carrying reverse transcriptase […]/G190A mutant to IC50 for wild type HIV1 in the presence of 40% normal human serum; assay type: functional
[18] = test system: Human immunodeficiency virus 1; assay: Ratio of IC50 for HIV1 carrying reverse transcriptase G190A mutant to IC50 for wild type HIV1 in the presence of 40% normal human serum; assay type: functional
[19] = test system: Human immunodeficiency virus 1; assay: Ratio of IC50 for HIV1 carrying reverse transcriptase Y181C/G190A mutant to IC50 for wild type HIV1 in the presence of 40% normal human serum; assay type: functional
[20] = Inhibition of HIV1 reverse transcriptase K103 mutant
[21] = test system: Human immunodeficiency virus 1; assay: Ratio of IC50 for HIV1 carrying reverse transcriptase […]/ Y181C/G190A mutant to IC50 for wild type HIV1 in the presence of 40% normal human serum; assay type: functional
[22] = test system: Human immunodeficiency virus 1; assay: Antiviral activity against HIV1 carrying reverse transcriptase K101E/G190A mutant infected human MT4 cells by phenoscreen assay in the presence of 40 percent normal human serum; details: Human immunodeficiency virus 1, MT4
Rattus norvegicus = assay: Hepatic clearance in rat at 10 mg/kg, po and 2 mg/kg, iv; details: in vivo
[23] = test system: Human immunodeficiency virus 1; assay: Antiviral activity against HIV1 carrying reverse transcriptase K103N/ Y181C/G190A mutant infected human MT4 cells by phenoscreen assay in the presence of 40 percent normal human serum; assay type: functional, organism-based; details: Human immunodeficiency virus 1, MT4; outline: as §2
[24] = test system: Human immunodeficiency virus 1; assay: Ratio of IC50 for HIV1 carrying reverse transcriptase […] mutant to IC50 for wild type HIV1 in the presence of 40% normal human serum; assay type: functional
[25] = test system: Human immunodeficiency virus 1; assay: Antiviral activity against HIV1 carrying reverse transcriptase Y181C/G190A mutant infected human MT4 cells by phenoscreen assay in the presence of 40 percent normal human serum; assay type: functional, organism-based; details: Human immunodeficiency virus 1, MT4; outline: as §2
[26] = test system: Human immunodeficiency virus 1; assay: Antiviral activity against HIV1 carrying reverse transcriptase G190S mutant infected human MT4 cells by phenoscreen assay in the presence of 40 percent normal human serum; details: Human immunodeficiency virus 1, MT4
[27] = test system: Human immunodeficiency virus 1; assay: Ratio of IC50 for HIV1 carrying reverse transcriptase K103N/G190A mutant to IC50 for wild type HIV1 in the presence of 40% normal human serum; assay type: functional
[28] = test system: Human immunodeficiency virus 1; assay: Ratio of IC50 for HIV1 carrying reverse transcriptase K103N/V179E mutant to IC50 for wild type HIV1 in the presence of 40% normal human serum; assay type: functional
[29] = test system: Human immunodeficiency virus 1; assay: Ratio of IC50 for HIV1 carrying reverse transcriptase G190S mutant to IC50 for wild type HIV1 in the presence of 40% normal human serum; assay type: functional
[30] = test system: Human immunodeficiency virus 1; assay: Antiviral activity against HIV1 carrying reverse transcriptase Y181C mutant infected human MT4 cells by phenoscreen assay in the presence of 40 percent normal human serum; assay type: functional, organism-based; details: Human immunodeficiency virus 1, MT4; outline: as §2
[31] = test system: Human immunodeficiency virus 1; assay: Antiviral activity against HIV1 carrying reverse transcriptase K103N/V179E mutant infected human MT4 cells by phenoscreen assay in the presence of 40 percent normal human serum; assay type: functional, organism-based; details: Human immunodeficiency virus 1, MT4; outline: as §2
[32] = test system: Human immunodeficiency virus 1; assay: Antiviral activity against HIV1 carrying reverse transcriptase K103N/P225H mutant infected human MT4 cells by phenoscreen assay in the presence of 40 percent normal human serum; assay type: functional, organism-based; details: Human immunodeficiency virus 1, MT4; outline: as §2
[33] = test system: Human immunodeficiency virus 1; assay: Ratio of IC50 for HIV1 carrying reverse transcriptase K103N/P225H mutant to IC50 for wild type HIV1 in the presence of 40% normal human serum; assay type: functional
[34] = Half life in Sprague-Dawley rat at 10 mg/kg, po and 2 mg/kg, iv; assay type: ADME, organism-based; details: in vivo
[35] = test system: Human immunodeficiency virus 1; assay: Antiviral activity against HIV1 carrying reverse transcriptase […] mutant infected human MT4 cells by phenoscreen assay in the presence of 40 percent normal human serum; assay type: functional, organism-based; details: Human immunodeficiency virus 1, MT4; outline: as §2
[36] = test system: Human immunodeficiency virus 1; assay: Ratio of IC50 for HIV1 carrying reverse transcriptase Y188L mutant to IC50 for wild type HIV1 in the presence of 40% normal human serum; assay type: functional
[37] = test system: Human immunodeficiency virus 1; assay: Antiviral activity against HIV1 carrying reverse transcriptase K101E/ Y181C/G190A mutant infected human MT4 cells by phenoscreen assay in the presence of 40 percent normal human serum; details: Human immunodeficiency virus 1, MT4

**Q.** Which fraction unbound [1] does the source give for `Cc1ccc2c(c1)CCCN2C(=O)SCC(=O)Nc1ccc(S(N)(=O)=O)cc1Cl` here?
**A.** Its fraction unbound is 0.01.

**Q.** What about the ID95 [2] of the same molecule?
**A.** The ID95 was 396 nM.

**Q.** What about the ID95 [3] of the same molecule?
**A.** The ID95 was 78 nM.

**Q.** With `O=C(CSC(=O)N1CCCc2cc(Cl)cc(Cl)c21)Nc1ccc(C(=O)NCc2ccccc2)cc1Cl` as the molecule, how does the Activity [4] read?
**A.** Its Activity is 307 nM.

**Q.** What about the Activity [5] of the same molecule?
**A.** The Activity was 63 nM.

**Q.** Which IC50 [6] does the source give for `CS(=O)(=O)c1ccc(NC(=O)CSC(=O)N2CCCc3cc(Cl)cc(Cl)c32)c(Cl)c1` here?
**A.** Its IC50 is 157 nM.

**Q.** What about the IC50 [7] of the same molecule?
**A.** The IC50 was greater than 250 nM.

**Q.** What about the “fold change (FC)” value [8] of the same molecule?
**A.** The value was greater than 56.

**Q.** What about the IC50 [9] of the same molecule?
**A.** Its IC50 is 4.5 nM.

**Q.** What about the “fold change (FC)” value [10] of the same molecule?
**A.** The value was 19.

**Q.** And the IC50 [11]?
**A.** Its IC50 is 57.2 nM.

**Q.** And the IC50 [12]?
**A.** Its IC50 is greater than 250 nM.

**Q.** What about the IC50 [13] of the same molecule?
**A.** The IC50 was 2 nM.

**Q.** And the “fold change (FC)” value [14]?
**A.** Its value is 33.2.

**Q.** And the “fold change (FC)” value [15]?
**A.** The value was 0.4.

**Q.** And the “fold change (FC)” value [16]?
**A.** Its value is greater than 56.

**Q.** And the Activity [4]?
**A.** Its Activity is 5.7 nM.

**Q.** And the “fold change (FC)” value [17]?
**A.** The value was greater than 56.

**Q.** What about the “fold change (FC)” value [18] of the same molecule?
**A.** The value was 34.8.

**Q.** And the “fold change (FC)” value [19]?
**A.** Its value is greater than 56.

**Q.** And the IC50 [20]?
**A.** The IC50 was 3 nM.

**Q.** And the “fold change (FC)” value [21]?
**A.** Its value is greater than 56.

**Q.** What about the IC50 [22] of the same molecule?
**A.** The IC50 was greater than 250 nM.

**Q.** What about the CL (Rattus norvegicus) of the same molecule?
**A.** The CL was 84 mL/min/kg.

**Q.** And the IC50 [23]?
**A.** Its IC50 is greater than 250 nM.

**Q.** What about the “fold change (FC)” value [24] of the same molecule?
**A.** The value was 11.

**Q.** And the IC50 [25]?
**A.** Its IC50 is greater than 250 nM.

**Q.** What about the IC50 [26] of the same molecule?
**A.** The IC50 was greater than 250 nM.

**Q.** What about the “fold change (FC)” value [27] of the same molecule?
**A.** Its value is 21.3.

**Q.** And the “fold change (FC)” value [28]?
**A.** Its value is 1.7.

**Q.** What about the “fold change (FC)” value [29] of the same molecule?
**A.** Its value is greater than 56.

**Q.** What about the IC50 [30] of the same molecule?
**A.** The IC50 was 86.6 nM.

**Q.** What about the Activity [5] of the same molecule?
**A.** The Activity was 5.6 nM.

**Q.** And the IC50 [31]?
**A.** Its IC50 is 7.5 nM.

**Q.** And the IC50 [32]?
**A.** Its IC50 is 9.3 nM.

**Q.** What about the “fold change (FC)” value [33] of the same molecule?
**A.** The value was 2.1.

**Q.** And the half-life [34]?
**A.** The half-life was 1.7 h.

**Q.** What about the IC50 [35] of the same molecule?
**A.** Its IC50 is 50.5 nM.

**Q.** And the “fold change (FC)” value [36]?
**A.** The value was greater than 56.

**Q.** What about the IC50 [37] of the same molecule?
**A.** The IC50 was greater than 250 nM.

**Q.** With `NCCCNC(=O)c1ccc(NC(=O)CSC(=O)N2CCCc3cc(Cl)cc(Cl)c32)c(Cl)c1` as the molecule, how does the Activity [4] read?
**A.** The Activity was 34 nM.

**Q.** What about the Activity [5] of the same molecule?
**A.** The Activity was 97 nM.
